Experimental data reported in ChEMBL document CHEMBL4680120, “Novel anti-Alzheimer phenol-lipoyl hybrids: Synthesis, physico-chemical characterization, and biological evaluation” (Eur J Med Chem, 2020).
Converted amounts (≈) assume the structure as drawn. The source made the active and inactive calls. The rule behind the calls is not given here.

What was measured:
[1] = system: Erythrocyte; assay: Antioxidant activity in human RBC assessed as increase in total antioxidant capacity level up to 400 ug/ml measured after 72 hrs relative to control; format: functional; conditions: dose microg/ml <=400
[2] = Solubility of compound in water by HPLC analysis; format: physicochemical
[3] = Stability in simulated gastric fluid at pH 1.2 assessed as relative difference measured after 15 mins in presence of pepsin by HPLC analysis; format: ADME; conditions: isolated protein, pH 1.2, 0.25 h
Summary of the method: (§1)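 Incubation in simulated gastric fluid (pH 1.2, pepsin) or simulated intestinal fluid (pH 6.8, pancreatin). Aliquots deproteinized with ice-cold acetonitrile, centrifuged at 4°C and 12000 rpm for 10 min, filtered, analyzed by HPLC. RD% = (Ci − Cf)/Ci × 100. Stable if RD < 5%. Means of three experiments.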

[4] = Stability in simulated gastric fluid at pH 1.2 assessed as relative difference measured after 30 mins in presence of pepsin by HPLC analysis; format: ADME; conditions: isolated protein, pH 1.2, 0.5 h; summary of the method: as §1
[5] = Stability in simulated gastric fluid at pH 1.2 assessed as relative difference measured after 60 mins in presence of pepsin by HPLC analysis; format: ADME; conditions: isolated protein, pH 1.2, 1 h; summary of the method: as §1
[6] = Stability in simulated intestinal fluid at pH 6.8 assessed as relative difference measured after 15 mins in presence of pancreatin by HPLC analysis; format: ADME; conditions: simulated gi fluid, pH 6.8, 0.25 h; summary of the method: as §1
[7] = Stability in simulated intestinal fluid at pH 6.8 assessed as relative difference measured after 30 mins in presence of pancreatin by HPLC analysis; format: ADME; conditions: simulated gi fluid, pH 6.8, 0.5 h; summary of the method: as §1
[8] = Stability in simulated intestinal fluid at pH 6.8 assessed as relative difference measured after 60 mins in presence of pancreatin by HPLC analysis; format: ADME; conditions: simulated gi fluid, pH 6.8, 1 h; summary of the method: as §1
[9] = Stability in simulated intestinal fluid at pH 6.8 assessed as relative difference measured after 120 mins in presence of pancreatin by HPLC analysis; format: ADME; conditions: simulated gi fluid, pH 6.8, 2 h; summary of the method: as §1
[10] = Stability in simulated intestinal fluid at pH 6.8 assessed as relative difference measured after 180 mins in presence of pancreatin by HPLC analysis; format: ADME; conditions: simulated gi fluid, pH 6.8, 3 h; summary of the method: as §1
[11] = Half life in human plasma by HPLC analysis; format: ADME, cell-free
Summary of the method: (§2)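 Compound stock added to human plasma pre-warmed to 37°C and diluted with 0.02 M phosphate buffer (pH 7.4) to 80% plasma. 100 μL samples taken over time, quenched with 200 μL cold acetonitrile, centrifuged, and supernatant analyzed by HPLC. t½ and kobs are means of three experiments.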

[12] = Stability in human plasma assessed as observed rate constant by HPLC analysis; format: ADME, cell-free; summary of the method: as §2
[13] = system: SH-SY5Y; assay: Cytotoxicity against human SH-SY5Y cells assessed as reduction in cell viability at 1 to 250 mg/l measured after 48 hrs by MTT assay; format: cell-based; conditions: dose 1-250 mg/L
Summary of the method: (§3)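 SH-SY5Y cells grown in DMEM/F12 with 10% FBS and differentiated with retinoic acid (10 μM), seeded at 1×10^4 per well and cultured 24 h. Cells were given hybrids at 1–250 mg/L with or without Aβ1-42 (20 μM) for 48 h. MTT (5 mg/mL) added for 4 h at 37°C, DMSO solubilization, read at 570/630 nm. LDH read at 450 nm. Five independent experiments.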

[14] = system: SH-SY5Y; assay: Neuroprotective activity against amyloid beta (1 to 42)-induced toxicity in human SH-SY5Y cells assessed as increase in cell viability at 1 to 250 mg/l measured after 48 hrs by MTT assay; format: functional, cell-based; conditions: dose 1-250 mg/L; summary of the method: as §3
[15] = system: SH-SY5Y; assay: Neuroprotective activity against amyloid beta (1 to 42)-induced toxicity in human SH-SY5Y cells assessed as increase in cell viability at 1 to 250 mg/l measured after 48 hrs by LDH release assay; format: functional, cell-based; conditions: dose 1-250 mg/L; summary of the method: as §3
[16] = Stability in simulated intestinal fluid at pH 6.8 assessed as hydrolysis measured immediately in presence of pancreatin by HPLC analysis; format: ADME; conditions: simulated gi fluid; summary of the method: as §1
[17] = system: SH-SY5Y; assay: Neuroprotective activity against amyloid beta (1 to 42)-induced apoptosis in human SH-SY5Y cells assessed as decrease in DNA fragmentation at IC50 measured after 48 hrs by Hoechst 33258 staining based fluorescence microscopic assay; format: functional, cell-based
Summary of the method: (§4)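 Differentiated SH-SY5Y cells, 4×10^4 per well, exposed 48 h to Aβ1-42 (20 μM) with or without hybrid. Fixed in 4% paraformaldehyde for 30 min, stained with Hoechst 33258 for 15 min. Nuclear chromatin condensation and DNA fragmentation scored by fluorescence microscopy at ×200.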

[18] = system: SH-SY5Y; assay: Neuroprotective activity against amyloid beta (1 to 42)-induced apoptosis in human SH-SY5Y cells assessed as decrease in DNA condensation at IC50 measured after 48 hrs by Hoechst 33258 staining based fluorescence microscopic assay; format: functional, cell-based; summary of the method: as §4
[19] = system: SH-SY5Y; assay: Neuroprotective activity against amyloid beta (1 to 42)-induced apoptosis in human SH-SY5Y cells assessed as early apoptotic cells at IC50 measured after 48 hrs by Annexin-V/Propidium iodide staining based flow cytometry (reference value: 0.74%); format: functional
[20] = system: SH-SY5Y; assay: Neuroprotective activity against amyloid beta (1 to 42)-induced apoptosis in human SH-SY5Y cells assessed as late apoptotic cells at IC50 measured after 48 hrs by Annexin-V/Propidium iodide staining based flow cytometry (reference value: 33.72%); format: functional
[21] = system: SH-SY5Y; assay: Neuroprotective activity against amyloid beta (1 to 42)-induced apoptosis in human SH-SY5Y cells assessed as necrotic cells at IC50 measured after 48 hrs by Annexin-V/Propidium iodide staining based flow cytometry (reference value: 6.99%); format: functional
[22] = system: Erythrocyte; assay: Cytoprotective activity against H2O2-induced oxidative damage in human RBC assessed as increase in cell viability measured after 72 hrs by MTT assay; format: functional, cell-based
[23] = system: Erythrocyte; assay: Cytoprotective activity against H2O2-induced oxidative damage in human RBC assessed as increase in cell viability measured after 72 hrs by LDH release assay; format: functional, cell-based
Summary of the method: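 Heparinized whole blood cultured with phytohemagglutinin. Cells were co-incubated with 50 or 100 μM hybrid and H2O2 (25 μM). Viability was read by MTT: lymphocytes at 2×10^5 per well, MTT 4 h at 37°C, formazan dissolved in DMSO, absorbance 570 nm. LDH release was measured on 100 μL medium with a commercial kit. Results are relative to untreated control.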

[24] = system: Erythrocyte; assay: Cytoprotective activity against H2O2-induced oxidative damage in human RBC assessed as recovery of H2O2-induced cell death at 50 to 100 uM measured after 72 hrs by MTT assay relative to control; format: functional; conditions: dose 50-100 µM
[25] = system: Erythrocyte; assay: Cytoprotective activity against H2O2-induced oxidative damage in human RBC assessed as recovery of H2O2-induced cell death at 50 to 100 uM measured after 72 hrs by LDH release assay relative to control; format: functional; conditions: dose 50-100 µM
Summary of the method: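 Heparinised human whole blood cultured in phytohemagglutinin-containing chromosome medium and co-incubated with hybrids and H2O2 at 37C for 72 h. LDH released into the culture medium was measured with a commercial kit. Triton X-100 served as positive control, with untreated cultures as reference. Cytoprotection was expressed as viability relative to control.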

[26] = system: Erythrocyte; assay: Cytoprotective activity against H2O2-induced oxidative damage in human RBC assessed as restoration of antioxidant activity measured after 72 hrs by TAC assay; format: functional, cell-based

Row | Compound | solubility [2] [µg/mL] | fold change (FC) [3] [%] | fold change (FC) [4] [%] | fold change (FC) [5] [%] | fold change (FC) [6] [%] | fold change (FC) [7] [%] | fold change (FC) [8] [%] | fold change (FC) [9] [%] | fold change (FC) [10] [%] | half-life [11] [h] | K [12] [h⁻¹] | Activity [13] | Activity [14] | Activity [15] | further results
1 | O=C1O[C@H]([C@@H](O)CO)C(O)=C1O [ASCORBIC ACID] | – | – | – | – | – | – | – | – | – | – | – | – | – | – | Activity [1]: 10.7%
2 | COc1cc(/C=C/C(=O)NCCNC(=O)CCCCC2CCSS2)ccc1O (stereo not drawn) | 23 (≈ 54.2 µM) | 0.25 | 1.28 | 3.45 | 2.52 | 3.01 | 5.2 | 4.15 | 4.8 | 57.4 | 0.012 | Non-Toxic | Active | Active | –
3 | O=C(CCCCC1CCSS1)NCCCCNC(=O)Cc1ccc(O)c(O)c1 (stereo not drawn) | 81 (≈ 190 µM) | 10.37 | 37.63 | 57.89 | 1.5 | 20.44 | 42.7 | 63 | 88.91 | 1.49 | 0.479 | Non-Toxic | Active | Active | –
4 | O=C(CCCCC1CCSS1)NCCCOC(=O)Cc1ccc(O)c(O)c1 (stereo not drawn) | 933 (≈ 2260 µM) | 72.4 | 86.54 | 100 | – | – | – | – | – | 0.75 | 0.93 | Non-Toxic | Active | Active | Stabilty [16]: Unstable
5 | COc1ccc(CC(=O)NCCCNC(=O)CCCCC2CCSS2)cc1OC (stereo not drawn) | 42 (≈ 95.3 µM) | 2.9 | 1.89 | 4.03 | 0.45 | 0.73 | 0.9 | 1.32 | 2.09 | > 12 | – | Non-Toxic | Active | Active | Activity [17]: Active; Activity [18]: Active; Activity [19]: 3.51%; Activity [20]: 16.01%; Activity [21]: 1.66%; Activity [1]: 4.2%; Activity [22]: Dose-dependent effect; Activity [23]: Dose-dependent effect; Activity [24]: 0.5%; Activity [25]: 0.4%; Activity [26]: Dose-dependent effect
6 | O=C(CCCCC1CCSS1)NCCOC(=O)Cc1ccc(O)c(O)c1 (stereo not drawn) | 736 (≈ 1840 µM) | 12.34 | 46.72 | 67.34 | 2.5 | 35.4 | 54.62 | 70.45 | 100 | 1.13 | 0.613 | Non-Toxic | Active | Active | –
7 | COc1ccc(/C=C/C(=O)NCCCCNC(=O)CCCCC2CCSS2)cc1OC (stereo not drawn) | – | 4.67 | 8.23 | 22.16 | 3 | 3.64 | 11.79 | 22.21 | 34.75 | 36.4 | 0.019 | Non-Toxic | Active | Active | –
8 | O=C(CCCCC1CCSS1)NCCOCCOC(=O)Cc1ccc(O)c(O)c1 (stereo not drawn) | 2480 (≈ 5600 µM) | 45.21 | 63.52 | 78.9 | 3.87 | 45.89 | 60.78 | 89.78 | 100 | 2.16 | 0.32 | Non-Toxic | Active | Active | –
9 | O=C(CCCCC1CCSS1)NCCNC(=O)Cc1ccc(O)c(O)c1 (stereo not drawn) | 2690 (≈ 6740 µM) | 0.63 | 0.99 | 2.74 | 1.89 | 2.17 | 4.02 | 3.78 | 4.32 | 23.1 | 0.031 | Non-Toxic | Active | Active | –
